Series [1] concerns the target Sigma non-opioid intracellular receptor 1 (Cavia porcellus, UniProt Q60492). Kind of series: Displacement of [3H]-pentazocine from sigma 1 receptor in guinea pig brain after 30 mins by radioligand binding assay. (In a radioligand displacement assay an active substance lowers the binding of a labelled ligand.)
Series [2] in a line: Selectivity ratio of Ki for sigma 1 receptor in guinea pig brain to Ki for sigma 2 receptor in rat liver membrane. In kind it is cell membranes.
A short description of series [3]: Displacement of [3H]-DTG from sigma 2 receptor in rat liver membrane after 30 mins by radioligand binding assay. In kind it is cell membranes. The method, boiled down:
(§1)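 […] (30 Ci/mmol) radioligand binding per Matsumoto et al. IC50 taken from six to nine drug concentrations, in two or three experiments with duplicate samples. Ki obtained by non-linear curve fitting. Tested as hydrochloride salts.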

Series [4] can be described thus: Lipophilicity, log D of the compound at pH 7.4. To be noted: buffer. The format is physicochemical. Summed up: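 LogD calculated for compounds at pH 7.4.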
The nature of series [5]: Inhibition of P-gp in dog MDCK-MDR1 cells by calcein-AM assay. In kind it is cell-based, Canis lupus familiaris. The method, boiled down:
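MDCK-MDR1 cells overexpressing P-gp, grown in DMEM high glucose with 10% FBS and 2 mM glutamine at 37 °C under 5% CO2. Seeded at 50,000 cells/well and left overnight to confluence. Compound added for 30 min at 37 °C, then calcein-AM (final 2.5 µM in PBS) for 30 min. Wells washed with ice-cold PBS. Fluorescence read at 485/535 nm. EC50 from % increase over untreated basal versus log dose.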

For another series, the species on record is Rattus norvegicus. Put plainly: Displacement of [3H]-DTG from sigma 2 receptor in rat liver membrane at […] after 30 mins by radioligand binding assay. The format is cell membranes. The method, boiled down:
as §1

Chain of Sigma non-opioid intracellular receptor 1 (Q60492 whole entry): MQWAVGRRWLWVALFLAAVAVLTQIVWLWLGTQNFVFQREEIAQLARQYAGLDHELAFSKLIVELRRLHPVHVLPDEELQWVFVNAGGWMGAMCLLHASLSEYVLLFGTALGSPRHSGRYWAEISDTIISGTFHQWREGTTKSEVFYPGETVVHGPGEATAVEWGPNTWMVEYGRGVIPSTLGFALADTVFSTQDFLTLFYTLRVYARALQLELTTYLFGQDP

Broadly, the Ki is a measure of affinity in units of concentration, obtained from inhibition or displacement. Read a low Ki as higher affinity. What is called logD is the decadic logarithm of the distribution of all forms, ionised or not, between an organic phase and buffer at a given pH. High values mean a more lipophilic compound, low ones a more hydrophilic compound. The EC50 is the concentration giving half of the maximal effect. `COc1cc2c(cc1OC)CN(CCCCNC(=O)c1cc(C)ccc1OC)CC2`: the inhibition constant Ki amounted to 2150 nM in series [1] and 8.68 nM in series [3]. For the same compound, the Ratio Ki in series [2] was found to be 247. This compound also registered a pH-dependent lipophilicity (logD) in series [4] of 2.83. Also, the EC50 in series [5] is 1600 nM.
As to `COc1cc(Br)c(C(=O)NCCCN2CCN(C3CCCCC3)CC2)cc1OC`, the Ki stood at 268 nM in series [1] and 467 nM in series [3]. Besides, the Ratio Ki in series [2] was 0.6. The compound also returned a logD in series [4] of 2.11. The EC50 in series [5] was 45000 nM.
Compound `COc1cc2c(cc1OC)CN(CCCC1CCCc3c(OC)cccc31)CC2` (stereo not drawn) returned an inhibition constant Ki in series [1] of 151 nM. The same compound displayed an Activity in the series listed under Rattus norvegicus of 96%. Besides, the logD in series [4] came out at 4.33. In addition, the concentration giving a half-maximal response (EC50) in series [5] is 1100 nM.
Consider `COc1cccc2c1CCCC2C(=O)NCCCN1CCN(C2CCCCC2)CC1` (stereo not drawn), for which the Ki in series [1] was determined as 35.1 nM; in series [3] it was 16.5 nM. For the same compound, the Ratio Ki in series [2] is 2. Also, the log distribution coefficient (logD) in series [4] is 2.46. Besides, in series [5], the EC50 is 8600 nM.
Turning to `COc1ccc(C)cc1C(=O)NCCCN1CCN(C2CCCCC2)CC1`, the Ki in series [1] stood at 45.5 nM; in series [3], 26.1 nM. Also, in series [2], the Ratio Ki is 1.7. Further, the log distribution coefficient (logD) in series [4] was found to be 1.94. In series [5], the concentration for a half-maximal effect (EC50) is 8600 nM.
The compound `Cc1ccccc1NC(=N)Nc1ccccc1C` [DITOLYLGUANIDINE] registered an inhibition constant (Ki) in series [3] of 26.3 nM.
`COc1cc(Br)c(C(=O)NCCCN2CCc3cc(OC)c(OC)cc3C2)cc1OC`: the results for the inhibition constant (Ki) in series [1] and in series [3] were 2570 nM and 50.9 nM, respectively. Moreover, the Ratio Ki in series [2] was 50. This compound returned a logD in series [4] of 2.89. Further, in series [5], the concentration giving a half-maximal response (EC50) was 45000 nM.
`COc1cccc2c1CCCC2CCCN1CCN(C2CCCCC2)CC1` (stereo not drawn) displayed an inhibition constant Ki in series [3] of 0.68 nM. Further, in series [4], the pH-dependent lipophilicity (logD) worked out at 3.75. Besides, in series [5], the concentration giving a half-maximal response (EC50) was 3000 nM.
In the case of `O=C1c2ccccc2CCN1CCCN1CCN(C2CCCCC2)CC1`, the figures for the Ki in series [1] and in series [3] were 24.7 nM and 26.6 nM, respectively. For the same compound, in series [2], the Ratio Ki stood at 1. In addition, the log distribution coefficient (logD) in series [4] was 1.49. Moreover, the EC50 in series [5] was 20000 nM.
With `COc1cc2c(cc1OC)CN(CCCN1CCc3ccccc3C1=O)CC2`, the values for the inhibitory constant (Ki) in series [1] and in series [3] were 709 nM and 4.84 nM, respectively. Besides, the Ratio Ki in series [2] came to 147. In addition, the log distribution coefficient (logD) in series [4] came to 2.25. Besides, in series [5], the concentration for a half-maximal effect (EC50) was 12000 nM.
Take `COc1cc2c(cc1OC)CN(CCCNC(=O)c1cc(C)ccc1OC)CC2`: the Ki in series [1] was found to be 534 nM; in series [3], 2.63 nM. Also, the Ratio Ki in series [2] is 203. The same compound displayed a logD in series [4] of 2.7. The EC50 in series [5] was 5300 nM.
On the same counts, the results for `COc1cc2c(cc1OC)CN(CCCNC(=O)c1cc(Br)cc(OC)c1OC)CC2` are 4400 nM, 12.9 nM, 341, 3.22 and 2500 nM.
`COc1cc(Br)cc(C(=O)NCCCN2CCN(C3CCCCC3)CC2)c1OC`: the inhibitory constant (Ki) is 25.8 nM in series [1] and 21.2 nM in series [3]. The Ratio Ki in series [2] came to 1.2. Further, the logD in series [4] was found to be 2.43. The EC50 in series [5] was 2700 nM.
On the same counts, the results for `COc1cc2c(cc1OC)CN(CCCNC(=O)C1CCCc3c(OC)cccc31)CC2` (stereo not drawn) are 146 nM, 21.1 nM, 7, 3.21 and 2700 nM.

The record behind these values is ChEMBL document CHEMBL1828588, “Arylamides hybrids of two high-affinity σ2 receptor ligands as tools for the development of PET radiotracers” (Eur J Med Chem, 2011).
